Test results published in ChEMBL document CHEMBL1123519, “Chemically stable homocinnamyl analogues of the leukotrienes: synthesis and preliminary biological evaluation” (J Med Chem, 1986).
Active and inactive are the calls of the source. No cut-off for these calls is given here.

How the values were obtained:
[1] = species: Cavia porcellus; test: Compound was evaluated for its activity in vitro with use of isolated guinea pig tracheal spiral strips in the presence of L-cysteine (3 mM); assay type: functional; settings: Trachea
Outline: (§1)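 Guinea pig tracheal strips held at 2 g resting tension and stabilized 60 min, with bath fluid changed every 15 min. Contraction to carbachol 30 μM, wash, then restabilized 60 min. Cumulative agonist concentration-response curves were run, with responses expressed as % of carbachol maximum. L-cysteine 3 mM or L-serine borate 45 mM was preincubated 30 min. EC50 was derived by linear regression, and significance by paired t test (p<0.05).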

[2] = species: Cavia porcellus; test: Compound was evaluated for its activity in vitro with use of isolated guinea pig tracheal spiral strips in the presence (control ); assay type: functional; settings: Trachea; outline: as §1
[3] = species: Cavia porcellus; test: Compound was evaluated for its activity in vitro with use of isolated guinea pig tracheal spiral strips in the presence of L-serine borate (45 mM); assay type: functional; settings: Trachea; outline: as §1
[4] = species: Cavia porcellus; test: Compound was evaluated for its activity in vitro with use of isolated guinea pig tracheal spiral strips in the presence (control ); Not active; assay type: functional, Trachea; outline: as §1
[5] = species: Cavia porcellus; test: Compound was tested for inhibition of LTE4 (8 nM)-induced contraction of isolated guinea pig trachea at 10 mM concentration.; assay type: functional; settings: in the assay text read “10 µM” for “10 mM”
Outline: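 Isolated guinea pig trachea contracted with LTE4 8 nM. Analogue present in the bath, and inhibition of the LTE4 contraction expressed as percent.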

[6] = species: Cavia porcellus; test: Compound was tested for FPL-55712 sensitivity in the absence of metabolic inhibitors; No sensitivity.; assay type: functional, organism-based
Outline: (§2)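 Guinea pig tracheal strips at 2 g resting tension, stabilized 60 min, carbachol (30 μM) reference contraction, restabilized 60 min. FPL-55712 10 μM was preincubated 30 min before cumulative agonist curves, without metabolic inhibitors. EC50 values were compared with and without antagonist by Student's paired t test (p<0.05). Kb was obtained by the Furchgott method.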

[7] = species: Cavia porcellus; test: Compound was tested for FPL-55712 sensitivity in the absence of metabolic inhibitors; Yes; assay type: functional, organism-based; outline: as §2

| SMILES | EC50 [2] | EC50 [3] | also measured |
| --- | --- | --- | --- |
| CCCCCCCc1cccc(C/C=C/[C@H](SC[C@H](N)C(=O)NCC(=O)O)[C@H](O)CCCC(=O)O)c1 | – | – | EC50 [1]: 4.77 µM |
| CCCCCCCc1ccc(C/C=C\[C@@H](SC[C@H](N)C(=O)NCC(=O)O)[C@@H](O)CCCC(=O)O)cc1 | 2.68 µM | – | EC50 [1]: 0.251 µM |
| CCCCCCCc1ccc(C/C=C/[C@H](SCC(NC(=O)CCC(N)C(=O)O)C(=O)NCC(=O)O)[C@H](O)CCCC(=O)O)cc1 (some centres not stated) | 0.574 µM | 0.0745 µM | – |
| CCCCCCCc1ccccc1C/C=C/[C@H](SCC(NC(=O)CCC(N)C(=O)O)C(=O)NCC(=O)O)[C@H](O)CCCC(=O)O (some centres not stated) | 18.6 µM | 18.4 µM | – |
| CCCCC/C=C/c1cccc(C/C=C/[C@H](SC[C@H](N)C(=O)NCC(=O)O)[C@H](O)CCCC(=O)O)c1 | 13 µM | – | – |
| CCCCCCOc1cccc(C/C=C/[C@H](SC[C@H](N)C(=O)NCC(=O)O)[C@H](O)CCCC(=O)O)c1 | – | – | EC50 [4]: Not Active; Inhibition [5]: 24% |
| CCCCCCCc1ccccc1C/C=C/[C@H](SCC(N)C(=O)O)[C@H](O)CCCC(=O)O (some centres not stated) | – | – | Inhibition [5]: 28% |
| CCCCC/C=C\C\C=C/C=C/C=C/[C@@H](SC[C@H](N)C(=O)NCC(=O)O)[C@@H](O)CCCC(=O)O [LEUKOTRIENE D4] | 0.00392 µM | – | EC50 [1]: 0.000513 µM |
| CCCCCCOc1ccccc1C/C=C/[C@H](SC[C@H](N)C(=O)NCC(=O)O)[C@H](O)CCCC(=O)O | – | – | EC50 [4]: Not Active; Inhibition [5]: 18% |
| CCCCCCCc1cccc(C/C=C/[C@H](SCC(NC(=O)CCC(N)C(=O)O)C(=O)NCC(=O)O)[C@H](O)CCCC(=O)O)c1 (some centres not stated) | 1.36 µM | 0.447 µM | – |
| CCCCCCOc1ccc(C/C=C/[C@H](SCC(NC(=O)CCC(N)C(=O)O)C(=O)NCC(=O)O)[C@H](O)CCCC(=O)O)cc1 (some centres not stated) | 1.28 µM | 0.256 µM | Sensitivity [6]: No sensitivity |
| CCCCCCCc1cccc(C/C=C/[C@H](SCC(N)C(=O)O)[C@H](O)CCCC(=O)O)c1 (some centres not stated) | 4.83 µM | – | – |
| CCCCC/C=C/c1ccc(C/C=C/[C@H](SCC(NC(=O)CCC(N)C(=O)O)C(=O)NCC(=O)O)[C@H](O)CCCC(=O)O)cc1 (some centres not stated) | 3.82 µM | 0.451 µM | – |
| CCCCCCCc1ccc(C/C=C/[C@H](SCC(N)C(=O)O)[C@H](O)CCCC(=O)O)cc1 (some centres not stated) | 1.7 µM | – | – |
| CCCCCCOc1ccc(C/C=C/[C@H](SC[C@H](N)C(=O)NCC(=O)O)[C@H](O)CCCC(=O)O)cc1 | 9.1 µM | – | Sensitivity [7]: Active |
| CCCCCCCc1ccccc1C/C=C/[C@H](SC[C@H](N)C(=O)NCC(=O)O)[C@H](O)CCCC(=O)O | – | – | EC50 [1]: 1.87 µM |
